Tests used:
pErk in A375 cells = assay: HTRF assay of downstream phosphorylation, pErk in A375; assay type: cell-based; conditions: Homo sapiens, A-375, read-out: pErk IC50
H358 (G12 C) = assay: CellTiter-Glo cell viability assay, H358; assay type: cell-based; conditions: Homo sapiens, NCI-H358, 72 h, read-out: Cellular activity IC50, H358 (G12 C)
Outline: (§1)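 Cells seeded, then held 24 h at 37 °C/5 % CO2 before test compound in DMSO was added at various concentrations. Plates were incubated a further 72 h at 37 °C, 5 % CO2, humidified. Controls were DMSO vehicle and 10 μM staurosporine. CellTiter-Glo reagent was added at equal volume to the medium, then 2 min shaking and 10 min at room temperature before luminescence (ATP) reading. IC50 from dose-response fit; plates accepted only if Z' ≥0.5, from 16 control values each.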

[1] = Control assay for nucleotide exchange assay; conditions: 3 mM compound; percent of control
A549 (G12S) = assay: CellTiter-Glo cell viability assay, A549; assay type: cell-based; conditions: Homo sapiens, A549, 72 h, read-out: Cellular activity IC50, A549 (G12S)
Outline: as §1

tErk in A375 cells = assay: HTRF assay, tErk in A375; assay type: cell-based; conditions: Homo sapiens, A-375, read-out: tErk IC50
tAkt in A375 cells = assay: HTRF assay, tAkt in A375; assay type: cell-based; conditions: Homo sapiens, A-375, read-out: tAkt IC50
K‐Ras(G12D) = K‐Ras(G12D) (Homo sapiens, UniProt P01116, G12D); assay: Nucleotide exchange assay; assay type: biochemical
K‐Ras(G12D), sequence (P01116 1-188 isoform P01116-2 G12D): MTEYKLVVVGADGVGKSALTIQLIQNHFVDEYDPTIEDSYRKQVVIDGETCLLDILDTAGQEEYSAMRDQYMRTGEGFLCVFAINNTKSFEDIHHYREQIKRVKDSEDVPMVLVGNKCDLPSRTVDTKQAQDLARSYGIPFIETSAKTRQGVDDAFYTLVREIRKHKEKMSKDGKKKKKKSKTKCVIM
Outline: (§2)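 SOS1 (final 30.2 nM for G12D, 4.6 nM for wild type) and GTP (1 μM final) follow. Incubated overnight at room temperature, then GDP detection reagent for 1 h. Luminescence read; IC50 from sigmoidal curves.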

pAkt in SNU‐1 cells = assay: HTRF assay of downstream phosphorylation, pAkt in SNU-1; assay type: cell-based; conditions: Homo sapiens, SNU1, read-out: pAkt IC50
Outline: (§3)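 Test compound was given as a 3-fold 8-point series, top 330 μM final, 1 % DMSO, for 1 h. EGF at 3 nM final was then added for 15 min. Cells were lysed 30 min at room temperature. TR-FRET antibody detection followed after 20 h at room temperature; read-out gave IC50.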

K‐Ras wild type protein = K‐Ras wild type protein (Homo sapiens, UniProt P01116); assay: Nucleotide exchange assay; assay type: biochemical
K‐Ras wild type protein, sequence (P01116 1-188 isoform P01116-2): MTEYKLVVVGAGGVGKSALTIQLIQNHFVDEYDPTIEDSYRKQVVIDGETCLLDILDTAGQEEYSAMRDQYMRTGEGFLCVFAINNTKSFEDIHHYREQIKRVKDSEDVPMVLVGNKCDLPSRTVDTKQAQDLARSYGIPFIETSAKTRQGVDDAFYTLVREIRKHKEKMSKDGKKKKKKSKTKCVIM
Outline: as §2

HCT15 (G13D) = assay: CellTiter-Glo cell viability assay, HCT15; assay type: cell-based; conditions: Homo sapiens, HCT-15, 72 h, read-out: Cellular activity IC50, HCT15 (G13D)
Outline: as §1

tErk in SNU‐1 cells = assay: HTRF assay, tErk in SNU-1; assay type: cell-based; conditions: Homo sapiens, SNU1, read-out: tErk IC50
Outline: as §3

NCI‐H441 (G12 V) = assay: CellTiter-Glo cell viability assay, NCI-H441; assay type: cell-based; conditions: Homo sapiens, NCI-H441, 72 h, read-out: Cellular activity IC50, NCI‐H441 (G12 V)
Outline: as §1

tAkt in SNU‐1 cells = assay: HTRF assay, tAkt in SNU-1; assay type: cell-based; conditions: Homo sapiens, SNU1, read-out: tAkt IC50
Outline: as §3

pAkt in A375 cells = assay: HTRF assay of downstream phosphorylation, pAkt in A375; assay type: cell-based; conditions: Homo sapiens, A-375, read-out: pAkt IC50
SNU‐1 (G12D) = assay: CellTiter-Glo cell viability assay, SNU-1; assay type: cell-based; conditions: Homo sapiens, SNU1, 72 h, read-out: Cellular activity IC50, SNU‐1 (G12D)
Outline: as §1

pErk in SNU‐1 cells = assay: HTRF assay of downstream phosphorylation, pErk in SNU-1; assay type: cell-based; conditions: Homo sapiens, SNU1, read-out: pErk IC50
Outline: as §3

K‐Ras4B = K‐Ras4B (Homo sapiens, UniProt P01116); assay: NMR titration experiments; assay type: binding
K‐Ras4B, sequence (P01116 1-188 isoform P01116-2): as above
Outline: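 GDP-bound K-Ras4B was titrated with test compound and followed by NMR chemical shift perturbation; KD derived from the titration.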

SMILES | IC50 (pErk in A375 cells) | IC50 (H358 (G12 C)) | WT %CRTL (3 mM) [1] | IC50 (A549 (G12S)) | IC50 (tErk in A375 cells) | IC50 (tAkt in A375 cells) | IC50 (K‐Ras(G12D)) | IC50 (pAkt in SNU‐1 cells) | IC50 (K‐Ras wild type protein) | IC50 (HCT15 (G13D)) | IC50 (tErk in SNU‐1 cells) | IC50 (NCI‐H441 (G12 V)) | IC50 (tAkt in SNU‐1 cells) | IC50 (pAkt in A375 cells) | IC50 (SNU‐1 (G12D)) | IC50 (pErk in SNU‐1 cells) | Kd (K‐Ras4B)
O=S(=O)(NN=C(c1ccc(O)cc1)c1ccc(O)cc1)c1ccc(Cl)cc1 [8 c, N′‐(bis(4‐hydroxyphenyl)methylene)‐4‐chlorobenzenesulfonohydrazide] | 203 µM | 69.8 ± 2.4 µM | 91% | 71.3 ± 6.5 µM | 255 µM | > 1000 µM | 583 ± 146 µM | 96.6 µM | 1050 ± 405 µM | 85 ± 9.2 µM | > 875 µM | 102 ± 16 µM | 586 µM | > 1000 µM | 81 ± 26.3 µM | 240 µM | –
O=S(=O)(NN=C(c1ccc(O)cc1)c1ccc(O)cc1)c1ccc(OC(F)(F)F)cc1 [8 f, N′‐(bis(4‐hydroxyphenyl)methylene)‐4‐(trifluoromethoxy)benzenesulfonohydrazide] | – | 104 ± 3 µM | 92% | 111 ± 10 µM | – | – | 858 ± 55 µM | – | 1650 ± 731 µM | 112 ± 10 µM | – | 179 ± 43 µM | – | – | 110 ± 24 µM | – | –
O=C(NN=C(c1ccc(O)cc1)c1ccc(O)cc1)c1ccccc1 [compound 10, N′‐(Bis(4‐hydroxyphenyl)methylene)‐benzohydrazide] | – | – | 93% | 112 ± 3 µM | – | – | > 3000 µM | – | > 3000 µM | – | – | 158 ± 3 µM | – | – | 173 ± 1 µM | – | –
Oc1ccc(C(=NNc2ccccn2)c2ccc(O)cc2)cc1 [7 f, 4,4′‐((2‐(Pyridin‐2‐yl)hydrazinylidene)‐methylene)diphenol] | – | – | 98% | 67 ± 1.8 µM | – | – | 1910 ± 98 µM | – | 2610 ± 225 µM | – | – | 65.8 ± 37.3 µM | – | – | 71.1 ± 11.3 µM | – | –
N#Cc1ccc(S(=O)(=O)NN=C(c2ccc(O)cc2)c2ccc(O)cc2)cc1 [8 g, N′‐(bis(4‐hydroxyphenyl)methylene)‐4‐cyanobenzenesulfonohydrazide] | – | > 30 µM | 86% | > 30 µM | – | – | > 3000 µM | – | 1500 ± 572 µM | > 30 µM | – | > 30 µM | – | – | > 30 µM | – | –
O=C(c1ccc(O)cc1)c1ccc(O)cc1 [compound 9, 4,4’‐Dihydroxybenzophenone, reference compound] | – | – | – | > 300 µM | – | – | 1210 ± 116 µM | – | 1330 ± 104 µM | – | – | > 300 µM | – | – | 187 ± 19 µM | – | 9100 ± 3900 µM
COc1ccc(S(=O)(=O)NN=C(c2ccc(O)cc2)c2ccc(O)cc2)cc1 [8 b, N′‐(bis(4‐hydroxyphenyl)methylene)‐4‐methoxybenzenesulfonohydrazide] | – | 161 ± 9 µM | 89% | 184 ± 12 µM | – | – | 1290 ± 307 µM | – | 1620 ± 565 µM | 219 ± 43 µM | – | 260 ± 45 µM | – | – | 154 ± 30 µM | – | –
O=[N+]([O-])c1ccc(S(=O)(=O)NN=C(c2ccc(O)cc2)c2ccc(O)cc2)cc1 [8 e, N′‐(bis(4‐hydroxyphenyl)methylene)‐4‐nitrobenzenesulfonohydrazide] | – | 49.2 ± 0.9 µM | – | 49.8 ± 2.1 µM | – | – | 255 µM | – | 298 ± 196 µM | 51.1 ± 1.2 µM | – | 58.4 ± 6.9 µM | – | – | 46.8 ± 1.7 µM | – | –
